Experimental data taken from ChEMBL document CHEMBL4270599, “Synthesis of a 3'-C-ethynyl-β-d-ribofuranose purine nucleoside library: Discovery of C7-deazapurine analogs as potent antiproliferative nucleosides” (Eur J Med Chem, 2018).

Assays:
HCT-15 = experiment: Growth inhibition of human HCT15 cells assessed as cell growth at 10^-5 M incubated for 48 hrs by sulforhodamine B assay relative to control; format: functional; conditions: HCT-15, 48 h, read-out: Activity
786-0 = experiment: Growth inhibition of human 786-0 cells assessed as cell growth at 10^-7 M incubated for 48 hrs by sulforhodamine B assay relative to control; format: functional; conditions: 786-0, 48 h, read-out: Activity
NCI-H322M = experiment: Cytotoxicity against human NCI-H322M cells after 48 hrs by SRB assay; format: functional
RPMI-8226 = experiment: Cytotoxicity against human RPMI8226 cells after 48 hrs by SRB assay; format: functional; conditions: RPMI-8226, 48 h
MCF7 = experiment: Growth inhibition of human MCF7 cells assessed as cell growth at 10^-6 M incubated for 48 hrs by sulforhodamine B assay relative to control; format: functional; conditions: MCF7, 48 h, read-out: Activity
NCI-H522 = experiment: Growth inhibition of human NCI-H522 cells assessed as cell growth at 10^-8 M incubated for 48 hrs by sulforhodamine B assay relative to control; format: functional; conditions: NCI-H522, 48 h, read-out: Activity
OVCAR-8 = experiment: Cytotoxicity against human OVCAR8 cells after 48 hrs by SRB assay; format: functional; conditions: OVCAR-8, 48 h
EKVX = experiment: Growth inhibition of human EKVX cells assessed as cell growth at 10^-7 M incubated for 48 hrs by sulforhodamine B assay relative to control; format: functional; conditions: read-out: Activity
BT-549 = experiment: Cytotoxicity against human BT549 cells after 48 hrs by SRB assay; format: functional; conditions: BT-549, 48 h
NCI-H460 = experiment: Growth inhibition of human NCI-H460 cells assessed as cell growth at 10^-8 M incubated for 48 hrs by sulforhodamine B assay relative to control; format: functional; conditions: NCI-H460, 48 h, read-out: Activity
CCRF-CEM [1] = experiment: Growth inhibition of human CCRF-CEM cells assessed as cell growth at 10^-7 M incubated for 48 hrs by sulforhodamine B assay relative to control; format: functional; conditions: read-out: Activity
CCRF-CEM [2] = experiment: Growth inhibition of human CCRF-CEM cells assessed as cell growth at 10^-5 M incubated for 48 hrs by sulforhodamine B assay relative to control; format: functional; conditions: read-out: Activity
Hs-578T = experiment: Growth inhibition of human Hs 578T cells assessed as cell growth at 10^-7 M incubated for 48 hrs by sulforhodamine B assay relative to control; format: functional; conditions: read-out: Activity
A498 = experiment: Growth inhibition of human A498 cells assessed as cell growth at 10^-8 M incubated for 48 hrs by sulforhodamine B assay relative to control; format: functional; conditions: A498, 48 h, read-out: Activity
HMEC-1 = experiment: Antiproliferative activity against HMEC1 cells after 4 days by Coulter counter method; format: cell-based; conditions: Homo sapiens, HMEC-1, 96 h
How it was run: (§1)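 Primary HUVEC, primary HMVEC-d and the HMEC-1 line seeded at 20,000 cells/well in gelatin-coated plates in EC growth medium (EGM2). After overnight incubation, 5-fold compound dilutions added. Cells proliferated four days with compound, then trypsinized and counted by Coulter counter to derive IC₅₀.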

OVCAR-4 = experiment: Growth inhibition of human OVCAR4 cells assessed as cell growth at 10^-7 M incubated for 48 hrs by sulforhodamine B assay relative to control; format: functional; conditions: OVCAR-4, 48 h, read-out: Activity
ACHN = experiment: Growth inhibition of human ACHN cells assessed as cell growth at 10^-5 M incubated for 48 hrs by sulforhodamine B assay relative to control; format: functional; conditions: read-out: Activity
NCI-H226 = experiment: Growth inhibition of human NCI-H226 cells assessed as cell growth at 10^-8 M incubated for 48 hrs by sulforhodamine B assay relative to control; format: functional; conditions: NCI-H226, 48 h, read-out: Activity
HT-29 = experiment: Growth inhibition of human HT-29 cells assessed as cell growth at 10^-8 M incubated for 48 hrs by sulforhodamine B assay relative to control; format: functional; conditions: HT-29, 48 h, read-out: Activity
UACC-62 = experiment: Growth inhibition of human UACC62 cells assessed as cell growth at 10^-6 M incubated for 48 hrs by sulforhodamine B assay relative to control; format: functional; conditions: UACC-62, 48 h, read-out: Activity
SNB-19 = experiment: Cytotoxicity against human SNB19 cells after 48 hrs by SRB assay; format: functional; conditions: SNB-19, 48 h
HUVEC = experiment: Antiproliferative activity against HUVEC cells after 4 days by Coulter counter method; format: cell-based; conditions: Homo sapiens, 96 h; how it was run: as §1
M14 = experiment: Cytotoxicity against human M14 cells after 48 hrs by SRB assay; format: functional; conditions: M14, 48 h
Malme-3M = experiment: Growth inhibition of human MALME-3M cells assessed as cell growth at 10^-7 M incubated for 48 hrs by sulforhodamine B assay relative to control; format: functional; conditions: read-out: Activity
[3] = Antiproliferative activity against HELF cells after 4 days by Coulter counter method; format: cell-based; conditions: Homo sapiens, 96 h
NCI/ADR-RES [4] = experiment: Cytotoxicity against human NCI-ADR-RES cells after 48 hrs by SRB assay; format: functional
IGROV-1 = experiment: Growth inhibition of human IGROV1 cells assessed as cell growth at 10^-4 M incubated for 48 hrs by sulforhodamine B assay relative to control; format: functional; conditions: IGROV-1, 48 h, read-out: Activity
HOP-92 = experiment: Growth inhibition of human HOP92 cells assessed as cell growth at 10^-8 M incubated for 48 hrs by sulforhodamine B assay relative to control; format: functional; conditions: HOP-92, 48 h, read-out: Activity
KM12 = experiment: Growth inhibition of human KM12 cells assessed as cell growth at 10^-6 M incubated for 48 hrs by sulforhodamine B assay relative to control; format: functional; conditions: KM12, 48 h, read-out: Activity
NCI/ADR-RES [5] = experiment: Growth inhibition of human NCI/ADR-RES cells assessed as cell growth at 10^-8 M incubated for 48 hrs by sulforhodamine B assay relative to control; format: functional; conditions: read-out: Activity
[6] = read-out: pLC50 (the source's name) (converted)
[7] = read-out: LC50 (the source's name)

**Q.** For `C#C[C@@]1(O)[C@@H](CO)O[C@@H](n2cc(Br)c3c(N)ncnc32)[C@@H]1O`, which growth at 10 µM (HCT-15) is on record?
**A.** The growth at 10 µM was 3%.

**Q.** And the growth at 0.1 µM (786-0)?
**A.** Its growth at 0.1 µM is 69 to 88%.

**Q.** And the GI50 (NCI-H322M; read-out: GI50)?
**A.** The GI50 was 326 to 372 nM.

**Q.** And the TGI (NCI-H322M; read-out: TGI)?
**A.** Its TGI is 4740 to 5410 nM.

**Q.** What about the CC50 (NCI-H322M; [6]) of the same compound?
**A.** Its CC50 is > 100000 nM.

**Q.** What about the GI50 (RPMI-8226; read-out: GI50) of the same compound?
**A.** The GI50 was 67.3 to 242 nM.

**Q.** And the CC50 (RPMI-8226; [7])?
**A.** Its CC50 is > 100000 nM.

**Q.** What about the TGI (RPMI-8226; read-out: TGI) of the same compound?
**A.** Its TGI is 733 to 934 nM.

**Q.** What about the growth at 1 µM (MCF7) of the same compound?
**A.** The growth at 1 µM was 3 to 5%.

**Q.** What about the growth at 0.01 µM (NCI-H522) of the same compound?
**A.** The growth at 0.01 µM was 89 to 95%.

**Q.** And the GI50 (OVCAR-8; read-out: GI50)?
**A.** The GI50 was 13.5 to 62.5 nM.

**Q.** What about the CC50 (OVCAR-8; [7]) of the same compound?
**A.** The CC50 was > 100000 nM.

**Q.** And the TGI (OVCAR-8; read-out: TGI)?
**A.** The TGI was 1120 nM.

**Q.** What about the TGI (OVCAR-8; read-out: pTGI (converted)) of the same compound?
**A.** The TGI was 1120 nM.

**Q.** And the growth at 0.1 µM (EKVX)?
**A.** The growth at 0.1 µM was 60 to 74%.

**Q.** And the GI50 (BT-549; read-out: GI50)?
**A.** Its GI50 is 147 to 234 nM.

**Q.** What about the CC50 (BT-549; [7]) of the same compound?
**A.** The CC50 was > 100000 nM.

**Q.** And the TGI (BT-549; read-out: TGI)?
**A.** The TGI was 536 to 819 nM.

**Q.** And the growth at 0.01 µM (NCI-H460)?
**A.** Its growth at 0.01 µM is 63 to 104%.

**Q.** And the growth at 0.1 µM (CCRF-CEM [1])?
**A.** Its growth at 0.1 µM is 58 to 83%.

**Q.** What about the growth at 10 µM (CCRF-CEM [2]) of the same compound?
**A.** The growth at 10 µM was 3 to 5%.

**Q.** And the growth at 0.1 µM (Hs-578T)?
**A.** Its growth at 0.1 µM is 92 to 97%.

**Q.** What about the growth at 0.01 µM (A498) of the same compound?
**A.** Its growth at 0.01 µM is 95 to 97%.

**Q.** And the IC50 (HMEC-1)?
**A.** Its IC50 is 4.5 nM.

**Q.** What about the growth at 0.1 µM (OVCAR-4) of the same compound?
**A.** Its growth at 0.1 µM is 78 to 89%.

**Q.** And the growth at 10 µM (ACHN)?
**A.** The growth at 10 µM was -7%.

**Q.** And the growth at 0.01 µM (NCI-H226)?
**A.** Its growth at 0.01 µM is 96 to 98%.

**Q.** What about the growth at 0.01 µM (HT-29) of the same compound?
**A.** Its growth at 0.01 µM is 78 to 94%.

**Q.** And the growth at 1 µM (UACC-62)?
**A.** Its growth at 1 µM is 21 to 23%.

**Q.** What about the GI50 (SNB-19; read-out: GI50) of the same compound?
**A.** The GI50 was 17.4 to 211 nM.

**Q.** And the CC50 (SNB-19; [7])?
**A.** The CC50 was > 100000 nM.

**Q.** And the TGI (SNB-19; read-out: TGI)?
**A.** The TGI was 777 to 100000 nM.

**Q.** What about the IC50 (HUVEC) of the same compound?
**A.** The IC50 was 18 nM.

**Q.** What about the GI50 (M14; read-out: GI50) of the same compound?
**A.** Its GI50 is 145 to 353 nM.

**Q.** What about the CC50 (M14; [7]) of the same compound?
**A.** The CC50 was 75300 to 100000 nM.

**Q.** What about the TGI (M14; read-out: TGI) of the same compound?
**A.** Its TGI is 12900 to 14200 nM.

**Q.** And the growth at 0.1 µM (Malme-3M)?
**A.** The growth at 0.1 µM was 77 to 79%.

**Q.** And the IC50 [3]?
**A.** Its IC50 is 17 nM.

**Q.** And the GI50 (NCI/ADR-RES [4]; read-out: GI50)?
**A.** Its GI50 is 45.1 to 65.9 nM.

**Q.** And the TGI (NCI/ADR-RES [4]; read-out: TGI)?
**A.** The TGI was 1020 nM.

**Q.** What about the CC50 (NCI/ADR-RES [4]; [6]) of the same compound?
**A.** Its CC50 is > 100000 nM.

**Q.** What about the TGI (NCI/ADR-RES [4]; read-out: pTGI (converted)) of the same compound?
**A.** The TGI was 1020 nM.

**Q.** And the growth at 100 µM (IGROV-1)?
**A.** Its growth at 100 µM is -2%.

**Q.** And the growth at 0.01 µM (HOP-92)?
**A.** The growth at 0.01 µM was 90 to 94%.

**Q.** What about the growth at 1 µM (KM12) of the same compound?
**A.** Its growth at 1 µM is 21 to 26%.

**Q.** What about the growth at 0.01 µM (NCI/ADR-RES [5]) of the same compound?
**A.** Its growth at 0.01 µM is 80 to 90%.
